The values below come from PubChem BioAssay AID573 (SRMLSC, 2007).

Molecules are shown by their SMILES. Out of some 65,000 compounds screened, about 1,400 (2.2%) were called active.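 The calls were made as follows: active = growth inhibition at or above a cutoff equal to the mean over every tested compound plus 3 SD (cut at about 60% in these data); inactive = the rest.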 The list comes from a sample in which actives are over-represented; it also holds similar structures and randomly drawn compounds.

The nature of this test: growth inhibitors of E. coli tolC mutant, primary screen, strain BW25113 ΔtolC::kan, 384-well (AID 573).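 Also: growth measured after 20 h incubation at 37 °C.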 The note with it: OD615, stronger effect = higher value, concentration not given here. The method, boiled down:
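Assay system: tolC-deleted E. coli BW25113. Medium: kanamycin-containing LB broth (50 µg/mL). Dosing: 10 µM final, single dose. Timing: bacterial growth with compound for 20 h at 37 °C. Detection: A615 absorbance measurement. Read-out basis: growth inhibition in percent.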
On to `CCOC(=O)c1c(-c2ccccc2)oc2ccc(OC(=O)N(C)C)cc12`, for which the growth inhibition was 96.5% (active).
Under `C=Cn1ccnc1P(=S)(c1cc(N(CC)CC)ns1)c1nccn1C=C` stands 8.14% (inactive); under `CCCCCCN=C(CC)c1c(O)n(CCCC)c(=O)[nH]c1=O`, 90.2% (active).
Under `CCC(=NCCCO)c1c(O)n(-c2ccc(OC)cc2)c(=O)[nH]c1=O` stands -12.6% (inactive); under `CCN1c2nc3c(C)cccn3c(=O)c2CC2(C(=O)N(C)C(=O)N(C)C2=O)C1C` (stereo not given), -0.7% (inactive).
Take `C/C(CCc1c[nH]c2ccccc12)=N\O`: the growth inhibition was -11.1% (inactive).
Take `c1cncc(CNC2=NCCC2)c1`: the growth inhibition is -5.19% (inactive).
The same measure for `Cn1c(C(=O)N2CCC(C(=O)N3CCC4(CC3)OCCO4)CC2)cc2sccc21`: 3.04% (inactive).
For the compound `CCCC(C)n1[nH]c(=O)c2c1NC(=O)CSC2c1ccc(OC)c(OC)c1` (stereo not given), the growth inhibition was -7.28% (inactive).
The same measure for `CCC(=NCc1ccco1)c1c(O)n(Cc2ccccc2)c(=O)[nH]c1=O`: 7.19% (inactive).
